{
  "source": "ChEMBL document CHEMBL4004796",
  "about": "“Exploring the Bioactive Terpenoid Content of an Algerian Plant of the Genus Pulicaria: The ent-Series of Asteriscunolides” (J Nat Prod, 2017)",
  "format_in_all_cases": "functional",
  "key": {"[1]": {"test": "Antiinflammatory activity assessed as inhibition of heat-induced albumin denaturation at 1 uM after 20 mins by spectrophotometric method relative to control", "method_in_brief": "(§1)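 Bovine albumin fraction as a 1% aqueous solution, with test agent at 0.5−10 μM, adjusted to pH 6.3 with 1 N HCl. Incubated 20 min at 37 °C, then heated 20 min at 51 °C. After cooling, turbidity read at 660 nm. % inhibition = [(A0 − A1)/A0] × 100 versus control absorbance. Diclofenac sodium as reference.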"}, "[2]": {"test": "Antiinflammatory activity assessed as inhibition of heat-induced albumin denaturation at 5 uM after 20 mins by spectrophotometric method relative to control", "method_in_brief": "as §1"}, "[3]": {"test": "Antiinflammatory activity assessed as inhibition of heat-induced albumin denaturation at 0.5 uM after 20 mins by spectrophotometric method relative to control", "method_in_brief": "as §1"}, "[4]": {"test": "Antiinflammatory activity assessed as inhibition of heat-induced albumin denaturation at 10 uM after 20 mins by spectrophotometric method relative to control", "method_in_brief": "as §1"}, "[5]": {"test": "Antiinflammatory activity assessed as inhibition of heat-induced albumin denaturation after 20 mins by spectrophotometric method", "method_in_brief": "as §1"}, "Rattus norvegicus [6]": {"test_system": "Rattus norvegicus", "test": "Antiinflammatory activity in Wistar rat assessed as inhibition of carrageenan-induced paw edema at 10 mg/kg, po preincubated for 1 hr followed by carrageenan challenge measured at 1 hr by plethysmometer relative to control", "method_in_brief": "(§2)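 Adult male albino Wistar animals, 25−30 g, in groups of five, 25 ± 2 °C, 12 h light/dark. Oral dosing, with PBS vehicle for controls. One hour later, 0.1 mL of 1% carrageenan was injected subplantar into the left hind paw. Paw volume was read by plethysmometer at 1, 2, 3 and 4 h relative to pre-injection. % inhibition = [(D0 − Dt)/D0] × 100 versus control group mean at each time. Mean ± SD, n = 5, Student's test.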"}, "Rattus norvegicus [7]": {"test_system": "Rattus norvegicus", "test": "Antiinflammatory activity in Wistar rat assessed as inhibition of carrageenan-induced paw edema at 10 mg/kg, po preincubated for 1 hr followed by carrageenan challenge measured at 3 hrs by plethysmometer relative to control", "method_in_brief": "as §2"}, "Rattus norvegicus [8]": {"test_system": "Rattus norvegicus", "test": "Antiinflammatory activity in Wistar rat assessed as inhibition of carrageenan-induced paw edema at 10 mg/kg, po preincubated for 1 hr followed by carrageenan challenge measured at 4 hrs by plethysmometer relative to control", "method_in_brief": "as §2"}, "Rattus norvegicus [9]": {"test_system": "Rattus norvegicus", "test": "Antiinflammatory activity in Wistar rat assessed as inhibition of carrageenan-induced paw edema at 10 mg/kg, po preincubated for 1 hr followed by carrageenan challenge measured at 2 hrs by plethysmometer relative to control", "method_in_brief": "as §2"}},
  "data": [
    {"compound": "C/C1=C/CCC2=C[C@@H](OC2=O)C(C)(C)/C=C\\C1=O", "values": [
      {"measurement": "inhibition", "setting": "[1]", "value": 22.6, "unit": "%"},
      {"measurement": "inhibition", "setting": "[2]", "value": 32.9, "unit": "%"},
      {"measurement": "inhibition", "setting": "[3]", "value": 15.5, "unit": "%"},
      {"measurement": "inhibition", "setting": "[4]", "value": 44.4, "unit": "%"},
      {"measurement": "IC50", "setting": "[5]", "value": 23.8, "unit": "µM"}
    ]},
    {"compound": "COC(=O)/C1=C\\CC(C)(C)/C=C/C(=O)C(C)CCC1", "note": "(single isomer, unassigned; (-))", "values": [
      {"measurement": "inhibition", "setting": "[1]", "value": 16.7, "unit": "%"},
      {"measurement": "inhibition", "setting": "[2]", "value": 24.6, "unit": "%"},
      {"measurement": "inhibition", "setting": "[3]", "value": 8.73, "unit": "%"},
      {"measurement": "IC50", "setting": "[5]", "value": 220, "unit": "µM"}
    ]},
    {"compound": "O=C(O)Cc1ccccc1Nc1c(Cl)cccc1Cl", "note": "[DICLOFENAC SODIUM]", "values": [
      {"measurement": "inhibition", "setting": "[1]", "value": 31.8, "unit": "%"},
      {"measurement": "inhibition in vivo at 10 mg/kg", "setting": "Rattus norvegicus [6]", "value": 64.9, "unit": "%"},
      {"measurement": "inhibition", "setting": "[2]", "value": 41.7, "unit": "%"},
      {"measurement": "inhibition in vivo at 10 mg/kg", "setting": "Rattus norvegicus [7]", "value": 73.7, "unit": "%"},
      {"measurement": "inhibition", "setting": "[3]", "value": 22.6, "unit": "%"},
      {"measurement": "inhibition", "setting": "[4]", "value": 70.2, "unit": "%"},
      {"measurement": "inhibition in vivo at 10 mg/kg", "setting": "Rattus norvegicus [8]", "value": 78.6, "unit": "%"},
      {"measurement": "IC50", "setting": "[5]", "value": 4.14, "unit": "µM"},
      {"measurement": "inhibition in vivo at 10 mg/kg", "setting": "Rattus norvegicus [9]", "value": 71.5, "unit": "%"}
    ]}
  ]
}
